Source: ChEMBL document CHEMBL1926663, “Identification of new aminoacid amides containing the imidazo[2,1-b]benzothiazol-2-ylphenyl moiety as inhibitors of tumorigenesis by oncogenic Met signaling” (Eur J Med Chem, 2012)
Calls of active or inactive are those of the source. The rule behind the calls is not given here.

What was measured:
BT-474 [1] = test: Cytotoxicity against serum-starved human BT474 cells at 10 uM after 48 hrs by Cell Titer-Glo luminescent assay; assay type: functional, cell-based
MCF7 [2] = test: Cytotoxicity against serum-starved human MCF7 cells over-expressing ErbB2 cells at 10 uM after 48 hrs by Cell Titer-Glo luminescent assay; assay type: functional, cell-based
[3] = Chemical stability in solid state; assay type: physicochemical
[4] = Chemical stability in DMSO; assay type: physicochemical
[5] = Chemical stability in chloroform; assay type: physicochemical
[6] = Chemical stability in methanol; assay type: physicochemical
MDCK [7] = test: Cytotoxicity against HGF-stimulated […] MDCK cells at biologically active concentration; assay type: cell-based
MDCK [8] = test: Cytotoxicity against HGF-stimulated […] MDCK cells at 50 to 100 fold higher biologically active concentration; assay type: cell-based
HepG2 [9] = test: Cytotoxicity against serum-starved human HepG2 cells assessed as reduction of cell survival after 48 hrs by Cell Titer-Glo luminescent assay; assay type: functional, cell-based
GTL 16 [10] = test: Cytotoxicity against serum-starved human GTL16 cells assessed as reduction of cell survival after 48 hrs by Cell Titer-Glo luminescent assay; assay type: functional, cell-based
BT-474 [11] = test: Cytotoxicity against serum-starved human BT474 cells assessed as reduction of cell survival at 10 to 30 uM after 48 hrs by Cell Titer-Glo luminescent assay; assay type: functional, cell-based
Procedure, shortened: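 Cells were held in serum-free medium for 24 h, then exposed to compound for 48 h. Viability was read by CellTiter-Glo luminescence, and data come from three independent experiments run in duplicate. BT474 was routinely maintained in RPMI with 4 mM L-glutamine, 10% FBS and penicillin/streptomycin at 37 °C under 5% CO2.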

MCF7 [12] = test: Cytotoxicity against serum-starved human MCF7 cells over-expressing ErbB2 cells assessed as reduction of cell survival at 10 to 30 uM after 48 hrs by Cell Titer-Glo luminescent assay; assay type: functional, cell-based
[13] = biological target: Macrophage-stimulating protein receptor (Homo sapiens) (UniProt Q04912); test: Inhibition of TEL-fused RON-mediated mouse BA/F3 cell proliferation at 1 uM after 48 hrs by cell titre blue based spectrophotometry; settings: BaF3
Procedure, shortened: (§1)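 Ba/F3 cells expressing active kinase forms, or IL3-dependent; 2×10^4 cells/well; 1/2 serial dilutions from 0 to 10 µM (text also gives 0.1–40 µM); 48 h at 37 °C; Cell Titer Blue; absorbance at 490 nm with cell-free blank for background; proliferation as % of untreated cells; triplicate.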

BaF3 = test: Antiproliferative activity against IL3-stimulated mouse BA/F3 cells at 1 uM after 48 hrs by cell titre blue based spectrophotometry; assay type: functional; procedure, shortened: as §1
[14] = biological target: Epidermal growth factor receptor (Homo sapiens) (UniProt P00533); test: Inhibition of ErbB1 phosphorylation in human BT474 cells at 1 to 10 uM pretreated overnight prior to HGF stimulation by Western blot analysis; assay type: cell-based; settings: BT-474
Procedure, shortened: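 BT-474 cells starved, pretreated overnight with compound at 1, 3, 10 µM, then HGF 20 ng/ml; total extracts immunoblotted for phospho-ErbBs; ERK as loading control.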

[15] = Antitumor activity against human GTL16 cells xenografted in nude mouse assessed as reduction tumor weight at 10 mg/kg, ip administered for every 2 days for 21 days (reference value: 865.4 348.9 mg); assay type: functional, GTL 16; settings: route intraperitoneal
[16] = Antitumor activity against human GTL16 cells xenografted in nude mouse assessed as reduction tumor weight at 30 mg/kg, ip administered for every 2 days for 21 days (reference value: 865.4 348.9 mg); assay type: functional, GTL 16; settings: route intraperitoneal
[17] = Cytotoxicity against cortical neurons assessed as reduction in cell viability at 100 uM after 24 hrs by Cell Titer-Glo luminescent assay; settings: cortical neurone
Procedure, shortened: (§2)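 Primary embryonic cortical neuron and hepatocyte cultures exposed to compound for 24 h; viability read by Cell Titer Glo luminescence; quadruplicate.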

Hepatocyte = test: Cytotoxicity against hepatocytes assessed as reduction in cell viability at 100 uM after 24 hrs by Cell Titer-Glo luminescent assay; assay type: cell-based; procedure, shortened: as §2
[18] = Antitumor activity against human GTL16 cells xenografted in nude mouse assessed as reduction tumor weight at 10 to 30 mg/kg, ip administered for every 2 days for 21 days; assay type: functional, GTL 16; set-up: scale not given: the % may be the effect or the level left; settings: dose mg/kg 10-30; route intraperitoneal
Mus musculus = test: Toxicity in human GTL16 cells xenografted nude mouse assessed as reduction of body weight at 10 to 30 mg/kg, ip administered for every 2 days for 21 days; assay type: organism-based; set-up: dose 10-30 mg/kg, route intraperitoneal; settings: in vivo
[19] = biological target: Hepatocyte growth factor receptor (Homo sapiens) (UniProt P08581); settings: BaF3; 1 uM
[20] = biological target: Hepatocyte growth factor receptor (Homo sapiens) (UniProt P08581); settings: HepG2, 10 uM
[21] = biological target: Hepatocyte growth factor receptor (Homo sapiens) (UniProt P08581); settings: 1 uM
[22] = biological target: Hepatocyte growth factor receptor (Homo sapiens) (UniProt P08581); settings: 10 uM
HepG2 [23] = test: Cytotoxicity against serum-starved human HepG2 cells at 2 uM after 48 hrs by Cell Titer-Glo luminescent assay; assay type: functional, cell-based
GTL 16 [24] = test: Cytotoxicity against serum-starved human GTL16 cells at 2 uM after 48 hrs by Cell Titer-Glo luminescent assay; assay type: functional, cell-based
MCF7 [25] = test: Cytotoxicity against serum-starved human MCF7 cells over-expressing ErbB2 cells at 2 uM after 48 hrs by Cell Titer-Glo luminescent assay; assay type: functional, cell-based
BT-474 [26] = test: Cytotoxicity against serum-starved human BT474 cells at 2 uM after 48 hrs by Cell Titer-Glo luminescent assay; assay type: functional, cell-based
[27] = biological target: Hepatocyte growth factor receptor (Homo sapiens) (UniProt P08581); test: Inhibition of Met-mediated scattering in HGF-stimulated […] MDCK cells pre-incubated overnight prior to HGF stimulation for 24 hrs measured after 24 to 48 hrs; assay type: cell-based
[28] = biological target: Hepatocyte growth factor receptor (Homo sapiens) (UniProt P08581); test: Inhibition of Met-mediated scattering in HGF-stimulated […] MDCK cells at 10 uM pre-incubated overnight prior to HGF stimulation for 24 hrs measured after 24 to 48 hrs; assay type: cell-based
Procedure, shortened: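 MDCK cells in DMEM with 2% FBS, 1000 cells/well, settled overnight; compounds 0.1–100 µM overnight at 37 °C, then HGF 20 ng/ml for 24 h; further 24–48 h; PBS wash, 4% PFA fix; scattered cells counted in 30 colonies; IC50 = 50% inhibition of scattering.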

Compound | Stability [3] | Stability [4] | Stability [5] | Stability [6] | Activity (MDCK [7]) | Activity (MDCK [8]) | also measured
COc1cc2ncnc(Nc3ccc(F)c(Cl)c3)c2cc1OCCCN1CCOCC1 |  |  |  |  |  |  | Activity (BT-474 [1]): Active; Activity (MCF7 [2]): Active
O=C(Cc1cc(C(F)(F)F)cc(C(F)(F)F)c1)N[C@H](Cc1ccccc1)C(=O)Nc1ccc(-c2cn3c(n2)sc2ccccc23)cc1 | Stable | Stable | Stable | Stable | Non-toxic | Toxic | Activity (HepG2 [9]): Dose-dependent effect; Activity (GTL 16 [10]): Dose-dependent effect; Activity (BT-474 [11]): inactive; Activity (MCF7 [12]): inactive
C[C@H](NC(=O)Cc1cc(F)cc(F)c1)C(=O)Nc1ccc(-c2cn3c4c(sc3n2)CCN(Cc2ccccc2)C4)cc1 | Stable | Stable | Stable | Stable |  |  | 
O=C(Cc1cc(C(F)(F)F)cc(C(F)(F)F)c1)N[C@@H](Cc1ccccc1)C(=O)Nc1ccc(-c2cn3c(n2)sc2ccccc23)cc1 | Stable | Stable | Stable | Stable | Non-toxic | Toxic | inhibition [13]: Active; Activity (BaF3): Active; inhibition [14]: inactive; Activity [15]: 268.8 mg; Activity [16]: 234.8 mg; Activity [17]: 12%; Activity (Hepatocyte): 28%; Activity [18]: 70%; Activity (Mus musculus): Non-toxic; Activity (HepG2 [9]): Dose-dependent effect; Activity (GTL 16 [10]): Dose-dependent effect; Activity (BT-474 [11]): inactive; Activity (MCF7 [12]): inactive; inhibition [19]: Active; inhibition [20]: 30%; inhibition [21]: 21%; inhibition [22]: 53%
Cc1cc(C)cc(CC(=O)N[C@H](Cc2ccccc2)C(=O)Nc2ccc(-c3cn4c(n3)sc3ccccc34)cc2)c1 | Stable | Stable | Stable | Stable | Non-toxic | Toxic | 
O=C(Cc1cc(C(F)(F)F)cc(C(F)(F)F)c1)N[C@@H](Cc1ccccc1)C(=O)Nc1ccc(-c2cn3c(n2)sc2cc(Br)ccc23)cc1 | Stable | Stable | Stable | Stable | Non-toxic | Toxic | 
Cc1cc(C)cc(CC(=O)N[C@@H](Cc2ccc(O)cc2)C(=O)Nc2ccc(-c3cn4c(n3)sc3ccccc34)cc2)c1 | Stable | Stable | Stable | Stable |  |  | 
Cc1cc(C)cc(CC(=O)N[C@H](Cc2ccccc2)C(=O)Nc2ccc(-c3cn4c5c(sc4n3)CN(Cc3ccccc3)CC5)cc2)c1 | Stable | Stable | Stable | Stable |  |  | 
Cc1cc(C)cc(CC(=O)N[C@@H](Cc2ccccc2)C(=O)Nc2ccc(-c3cn4c5c(sc4n3)CCCC5)cc2)c1 | Stable | Stable | Stable | Stable |  |  | 
C[C@@H](NC(=O)Cc1cc(F)cc(F)c1)C(=O)Nc1ccc(-c2cn3c4c(sc3n2)CCN(Cc2ccccc2)C4)cc1 | Stable | Stable | Stable | Stable |  |  | 
O=C(Cc1cc(F)cc(F)c1)NCCC(=O)Nc1ccc(-c2cn3c4c(sc3n2)CN(Cc2ccccc2)CC4)cc1 | Stable | Stable | Stable | Stable |  |  | 
O=C(Cc1cc(F)cc(F)c1)NCCC(=O)Nc1ccc(-c2cn3c4c(sc3n2)CCN(Cc2ccccc2)C4)cc1 | Stable | Stable | Stable | Stable |  |  | 
Cc1ccc(C[C@H](NC(=O)Cc2cc(C(F)(F)F)cc(C(F)(F)F)c2)C(=O)Nc2ccc(-c3cn4c(n3)sc3ccccc34)cc2)cc1 | Stable | Stable | Stable | Stable |  |  | 
Cc1cc(C)cc(CC(=O)N[C@@H](Cc2ccccc2)C(=O)Nc2ccc(-c3cn4c(n3)sc3ccccc34)cc2)c1 | Stable | Stable | Stable | Stable | Non-toxic | Toxic | Activity (HepG2 [9]): Dose-dependent effect; Activity (GTL 16 [10]): Dose-dependent effect; Activity (BT-474 [11]): inactive; Activity (MCF7 [12]): inactive
Cc1[nH]c(/C=C2\C(=O)Nc3ccc(S(=O)(=O)N(C)c4cccc(Cl)c4)cc32)c(C)c1C(=O)N1CCN(C)CC1 |  |  |  |  |  |  | Activity (HepG2 [23]): Active; Activity (GTL 16 [24]): Active; Activity (MCF7 [25]): inactive; Activity (BT-474 [26]): inactive
Cc1cc(C)cc(CC(=O)NCC(=O)Nc2ccc(-c3cn4c(n3)sc3ccccc34)cc2)c1 | Stable | Stable | Stable | Stable |  |  | inhibition [27]: inactive
Cc1cc(C)cc(CC(=O)N[C@@H](Cc2ccccc2)C(=O)Nc2ccc(-c3cn4c5c(sc4n3)CN(Cc3ccccc3)CC5)cc2)c1 | Stable | Stable | Stable | Stable |  |  | 
O=C(Cc1cc(F)cc(F)c1)N[C@@H](CS)C(=O)Nc1ccc(-c2cn3c4c(sc3n2)CN(Cc2ccccc2)CC4)cc1 | Stable | Stable | Stable | Stable |  |  | 
Cc1ccc(CC(=O)N[C@@H](Cc2ccccc2)C(=O)Nc2ccc(-c3cn4c(n3)sc3ccccc34)cc2)cc1 | Stable | Stable | Stable | Stable | Non-toxic | Toxic | inhibition [28]: 30%
Cc1ccc(C[C@H](NC(=O)Cc2cc(C)cc(C)c2)C(=O)Nc2ccc(-c3cn4c(n3)sc3ccccc34)cc2)cc1 | Stable | Stable | Stable | Stable |  |  | 
O=C(Cc1cc(F)cc(F)c1)N[C@@H](Cc1ccccc1)C(=O)Nc1ccc(-c2cn3c(n2)sc2ccccc23)cc1 | Stable | Stable | Stable | Stable | Non-toxic | Toxic | Activity (HepG2 [9]): Dose-dependent effect; Activity (GTL 16 [10]): Dose-dependent effect; Activity (BT-474 [11]): inactive; Activity (MCF7 [12]): inactive
